This is a sample that favours compounds with a hit; in the whole collection about 4% have one here.
KCNQ1 inh = inhibitors of human KCNQ1 channel, primary screen, cell-based, thallium flux, high-throughput | Potassium voltage-gated channel subfamily KQT member 1 (Homo sapiens), P51787 | CHO-K1 KCNQ1, FluxOR thallium flux fluorescence; stronger effect = higher value | B-score at 10 µM | 310,000 compounds, 1.3% hits;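 active means compounds whose thallium flux B-score, printed positive for inhibition, exceeds three library SD while starting fluorescence stays within three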;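 further: channel opened by potassium depolarization with thallium stimulus after 20 min compound exposure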
KCNK3 block = human KCNK3 channel inhibitors, primary screen, CHO cells, FluxOR thallium flux, B-score; FluxOR fluorescence; stronger effect = lower value; B-score at 10 µM; 340,000 compounds, 0.84% hits; Potassium channel subfamily K member 3 (Homo sapiens), O14649;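 active means B-score under library mean minus 4 SD, starting fluorescence ratio at most library mean plus 5 SD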;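 further: more negative B-score means stronger inhibition of thallium flux through KCNK3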
PHOSPHO1 block = PubChem AID 1565; 290,000 compounds, 1.1% hits; Phosphoethanolamine/phosphocholine phosphatase (Homo sapiens), Q8TCT1; inhibition, % at 13.3 µM; recombinant PHOSPHO1, absorbance phosphatase assay; in the data active means inhibition above about 60%
KCNQ1 pot = potentiators or activators of KCNQ1 channel, primary screen, cell-based, thallium flux, high-throughput; CHO-K1 KCNQ1, thallium flux FluxOR fluorescence; stronger effect = higher value; B-score at 10 µM; 310,000 compounds, 0.35% hits; Potassium voltage-gated channel subfamily KQT member 1 (Homo sapiens), P51787;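 active means fluorescence ratio B-score, a plate-corrected score, at least three library SD, with initial intensity B-score within 5 SD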
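Material: CHO-K1 cells stably expressing KCNQ1. Medium: assay buffer for compound exposure, DMSO matched across wells. Reagent: K+/Tl+ depolarizing stimulus. Compound dosing: single-concentration screen. Times: 37 °C overnight plating, 90-min dark dye load, 20-min compound pretreatment. Technique: FluxOR Tl+ flux fluorescence.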
KCNK9 inh = KCNK9 potassium channel inhibitors, primary screen, HEK293 cells, thallium flux. FluxOR thallium flux fluorescence; stronger effect = lower value. B-score at 10 µM. 310,000 compounds, 1.2% hits. AID 488922, 2010;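 active means ratio B-score over 3 SD below the library mean, with starting fluorescence within 5 SD of its mean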;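 further: negative B-score means less thallium flux so channel inhibition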
hERG protect = hERG rescue from dofetilide block, primary screen, cell-based, CHO-hERG, FluxOR thallium flux, dofetilide IC70; 310,000 compounds, 0.51% hits; Voltage-gated inwardly rectifying potassium channel KCNH2 (Homo sapiens), Q12809; activation (rescue from dofetilide block), less the hit threshold, % at 10 µM; dofetilide IC70 present;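 active means activation above the mean of controls blocked by dofetilide plus 5 SD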;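 further: thallium influx through hERG after potassium depolarization seen as dye fluorescence rise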
Target sequence (Q12809 whole entry, looked up): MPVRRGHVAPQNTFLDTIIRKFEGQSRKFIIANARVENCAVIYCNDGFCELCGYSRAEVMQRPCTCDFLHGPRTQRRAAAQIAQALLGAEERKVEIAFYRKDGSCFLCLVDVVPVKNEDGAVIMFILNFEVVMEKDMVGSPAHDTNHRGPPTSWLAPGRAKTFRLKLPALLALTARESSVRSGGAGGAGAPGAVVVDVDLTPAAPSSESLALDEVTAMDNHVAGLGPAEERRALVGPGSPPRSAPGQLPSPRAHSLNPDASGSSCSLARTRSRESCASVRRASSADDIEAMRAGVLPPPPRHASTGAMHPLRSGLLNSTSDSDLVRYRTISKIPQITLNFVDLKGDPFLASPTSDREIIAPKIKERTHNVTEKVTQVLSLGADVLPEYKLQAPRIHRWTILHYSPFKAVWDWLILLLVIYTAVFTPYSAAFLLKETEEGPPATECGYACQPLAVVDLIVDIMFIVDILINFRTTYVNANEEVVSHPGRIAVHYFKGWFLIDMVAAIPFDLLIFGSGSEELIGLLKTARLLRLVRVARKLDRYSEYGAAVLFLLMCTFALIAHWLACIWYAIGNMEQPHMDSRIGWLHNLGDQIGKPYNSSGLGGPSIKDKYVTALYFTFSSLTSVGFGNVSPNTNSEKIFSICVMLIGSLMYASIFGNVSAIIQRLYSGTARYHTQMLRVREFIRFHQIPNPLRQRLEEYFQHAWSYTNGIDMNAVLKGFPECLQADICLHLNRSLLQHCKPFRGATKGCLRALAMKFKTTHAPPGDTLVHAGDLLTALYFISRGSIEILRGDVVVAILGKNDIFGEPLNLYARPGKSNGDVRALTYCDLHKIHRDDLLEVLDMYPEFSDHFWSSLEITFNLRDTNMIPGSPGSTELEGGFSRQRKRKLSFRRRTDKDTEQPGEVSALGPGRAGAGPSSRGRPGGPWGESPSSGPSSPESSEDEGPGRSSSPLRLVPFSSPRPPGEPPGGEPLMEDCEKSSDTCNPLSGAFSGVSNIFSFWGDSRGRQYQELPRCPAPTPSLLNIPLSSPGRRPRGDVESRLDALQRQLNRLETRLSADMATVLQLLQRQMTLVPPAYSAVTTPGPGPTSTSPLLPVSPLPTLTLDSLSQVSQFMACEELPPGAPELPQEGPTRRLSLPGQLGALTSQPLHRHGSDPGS
* marks the source's active call; other numbers are inactive results; i = inactive; nt = no result shown.

SMILES	KCNQ1 inh	KCNK3 block	PHOSPHO1 block	KCNQ1 pot	KCNK9 inh	hERG protect
Cc1nc(NN)nc(NCc2ccccc2)n1	i	i	34.3	i	i	7.1*
O=C(CSc1ncn[nH]1)N1N=C2/C(=C\c3ccco3)CCCC2C1c1ccco1 (stereo unspecified)	nt	i	nt	nt	nt	nt
COc1cc(/C=N/NC(=O)c2cc(-c3ccccc3)sc2N)cc(OC)c1OC	i	nt	36.8	i	-7.83*	-7.7
Brc1ccc(-c2nnc(-c3cccnc3)c3conc23)cc1	i	nt	nt	i	i	-12.8
COc1ccc(C(=O)NCCSCc2ccccc2)cc1OC	i	i	-10.1	i	i	-12.3
Cc1ccc(CN2CCSc3ccc(C(=O)NCCCN4CCOCC4)cc32)cc1	i	i	54.3	i	i	-16.8
C/C(=N\N)c1c(-c2ccccc2)c2cc(C)ccc2[nH]c1=O	i	i	19.7	i	i	-13.6
O=C(N/N=C/c1cn(-c2ccccc2)nc1-c1cc2ccccc2o1)c1cccnc1	6*	i	-0.9	i	i	-13.4
CCOC1(c2ccccc2)OC(=O)c2ccccc21 (stereo unspecified)	i	i	4.9	i	i	-2.8
O=C(COc1cccc2cccnc12)NNC(=O)Nc1ccccc1	i	i	61.0*	i	i	-8.8
O=C(NCc1cnn(-c2ccc(F)cc2)c1)C1CCC(=O)N(C2CC2)C1 (stereo unspecified)	i	i	61.0*	i	i	-1.2
CC(=O)Nc1ccc(NC2=C(Cl)C(=O)c3ccccc3C2=O)cc1	12*	nt	12.3	i	i	-9.5
Cc1nc(N)sc1-c1csc(NCc2ccccc2)n1	i	i	67.3*	i	i	-5.4
COc1ccc(NC(=O)Nc2cc(C)cc(C)c2)cn1	i	i	31.6	i	i	-7.5
Cc1ccc([N+](=O)[O-])cc1S(=O)(=O)Nc1ccc(N2CCOCC2)cc1	i	i	38.5	i	i	-1.1
COc1cc(CNn2c(C)n[nH]c2=S)cc(Cl)c1OCc1ccccc1	i	i	83.7*	i	i	-8.7
CCOc1cc(Br)c(COc2ccc(C)nc2[N+](=O)[O-])cc1OCC	i	i	23.0	i	i	-5.5
O=C1C(Cl)=C(Nc2ccc3cn[nH]c3c2)C(=O)c2ccccc21	9*	i	34.3	i	i	-8.6
CCn1c(SCC(=O)Nc2c(C)n(C)n(-c3ccccc3)c2=O)nc2c1c(=O)n(C)c(=O)n2C	i	i	64.2*	i	i	-8.3
CCOc1ccc(CNS(=O)(=O)c2c(C)nc3sccn3c2=O)cc1OC	i	i	15.1	i	i	-13.5
Cc1ccccc1-n1c(C)cc(/C=N/NC(=O)c2ccncc2)c1C	i	i	-5.1	11*	i	-13.8
COc1cc(-c2cc(C(=O)Nc3cccc(C(C)=O)c3)c3ccccc3n2)cc(OC)c1OC	i	-11.2*	26.5	i	i	-15.3
COc1ccccc1/C=c1\sc2nc(-c3ccccc3OC)nn2c1=O	nt	i	86.9*	nt	nt	nt
Cc1ccc(SCC2(O)CCN(C(=O)c3ccc(Cl)cc3)CC2)cc1	i	i	62.0*	i	i	-12.0
CC(C)COC(=O)c1ccc2c(c1O)C(=O)c1ccccc1C2=O	i	i	80.4*	i	i	-9.1
SMILES	KCNQ1 inh	KCNK3 block	PHOSPHO1 block	KCNQ1 pot	KCNK9 inh	hERG protect
Cc1cccc(OCC(=O)N2CCN(C(=O)c3cccs3)CC2)c1	i	i	16.3	i	i	-4.9
CCC1=C(OC(=O)N(CC)CC)N2C(=O)OC(=NCC3CC3)[C@]2(Cc2ccccc2)[C@H]2C1=CC[C@H]1C(=O)N(CC(=O)OC)C(=O)[C@H]12	i	nt	-21.9	i	-6.77*	-8.0
CCCn1c(Sc2nnnn2-c2ccccc2)n[nH]c1=O	i	i	16.0	i	i	-5.8
CCCCN(CCCC)c1nc2ccccc2nc1C(C#N)C(=O)NCCCOC (stereo unspecified)	15*	i	15.5	i	i	-19.1
NS(=O)(=O)c1ccc(NC(=O)C2C3C=CC(C3)C2C(=O)O)cc1 (stereo unspecified)	i	i	60.1*	i	i	-2.1
COc1ccc(NC(=O)Nc2ccc([N+](=O)[O-])cc2)cn1	8*	i	20.0	i	i	-8.3
N#Cc1ccc(CSc2nnc(Cc3cccs3)n2Cc2ccco2)cc1	i	i	3.7	i	i	-2.5
O=C(NC(=S)Nc1ccccn1)c1cc(-c2ccccc2)nc2ccccc12	i	i	-38.6	8*	i	3.6
O=C(CCn1cccc(C(F)(F)F)c1=O)Nc1cccc(C(F)(F)F)c1	i	i	-5.3	i	i	-5.0
COc1ccccc1NC(=O)COc1ccccc1C(=O)c1cnn(-c2ccccc2)c1	i	i	4.9	i	i	-7.8
Cc1ccc2oc(=O)c3cc(C(=O)N4CCN(C(=O)c5ccco5)CC4)sc3c2c1	i	nt	23.7	i	i	-9.6
Cc1ccc(CC2CC(=O)N(CC(=O)O)C2=O)cc1 (stereo unspecified)	i	i	14.6	i	i	-8.6
Nc1nnc(SC2CC(=O)N(c3ccccc3)C2=O)s1 (stereo unspecified)	i	i	97.6*	i	i	-3.5
CCOC(=O)c1n[nH]n2c1nc(=S)c1ccccc12	i	i	-117.8	34*	i	23.3*
Cc1ccccc1-c1cnn(-c2cccc([N+](=O)[O-])c2)c1N	i	i	8.1	i	i	-14.2
O=C1CCCN1CCCNS(=O)(=O)c1cccc(F)c1	i	i	39.9	i	i	4.9*
COc1ccc(NC(=O)CN(C)CCOc2ccc(Cl)cc2)cc1OC	i	i	27.0	i	i	-3.9
O=C(NCCCN1CCOCC1)/C(=C/c1cccs1)NC(=O)c1ccccc1	i	i	2.2	i	i	-6.1
COCCN(CCOC)c1nc(-c2ccccc2)nc2ccccc12	i	i	30.5	i	i	-22.4
COc1ccc(C(=S)NC2CCCCC2)cc1	i	i	88.3*	i	i	-6.8
COc1cccc(OCC(=O)NNC(=O)C(=O)Nc2ccc(OC)cc2OC)c1	i	i	43.1	11*	i	22.8*

Bioassay records (PubChem)
